Data from ChEMBL document CHEMBL2176900, “Design and synthesis of a novel series of bicyclic heterocycles as potent γ-secretase modulators” (J Med Chem, 2012).
In brackets after ≈: the same amount, converted by molar mass. Activity calls are given as the source filed them. No cut-off for these calls is given here.

Experiments:
Mus musculus [1] = assay: Antialzheimer activity in CD1 mouse assessed as amyloid beta 42 level in brain at 10 mg/kg, po at 48 hrs by ELISA relative to control; format: functional
How it was run: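 Male CD1 mice, fasted overnight, received a single 10 or 30 mg/kg oral dose. Brain was sampled at an added 48 h time point. The DEA-soluble brain fraction was neutralized and Aβ42 was measured by sandwich ELISA with fluorogenic read-out. Values are % versus vehicle.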

Rattus norvegicus [2] = assay: Antialzheimer activity in Sprague-Dawley rat assessed as amyloid beta 38 level in CSF at 10 mg/kg, po at 4 hrs by ELISA relative to control; format: functional
How it was run: (§1)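 Male Sprague-Dawley rats (180-220 g), fasted overnight, were given 10 mg/kg by gastric intubation as a 5 mg/mL suspension in 0.5% methocellulose. At 2, 4, 7 and 25 h, 50 μL CSF was taken from the cisterna magna under isoflurane, then brain was collected. Aβ37/38/40/42 were measured by MesoScale Discovery sandwich immunoassays. Results are mean % change versus T = 0 h, n = 5.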

[3] = Fraction unbound in dog plasma; format: ADME, cell-free, Canis lupus familiaris
Mus musculus [4] = assay: Antialzheimer activity in CD1 mouse assessed as amyloid beta 38 level in brain at 10 mg/kg, po at 24 hrs by ELISA relative to control; format: functional
How it was run: (§2)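 Male CD1 SPF mice, fasted overnight, got a single oral dose of 10 or 30 mg/kg. At each time point the right brain hemisphere was homogenized in 0.4% DEA/50 mM NaCl with protease inhibitors and spun at 221300g for 50 min. The supernatant was neutralized with Tris-HCl pH 6.8. Aβ38 or Aβ42 was read by sandwich ELISA with a fluorogenic peroxidase substrate (ex 320/em 420 nm). Results are mean % change versus T = 0 h, n = 4.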

Canis familiaris [5] = assay: Antialzheimer activity in beagle dog assessed as amyloid beta 38 level in cerebrospinal fluid at 20 mg/kg, po at 8 hrs by ELISA relative to control
Mus musculus [6] = assay: Antialzheimer activity in CD1 mouse assessed as amyloid beta 42 level in brain at 30 mg/kg, po at 24 hrs by ELISA relative to control; format: functional; how it was run: as §2
Rattus norvegicus [7] = assay: Antialzheimer activity in Sprague-Dawley rat assessed as amyloid beta 40 level in brain at 10 mg/kg, po at 2 hrs by ELISA relative to control; format: functional; how it was run: as §1
Cytochrome P450 2D6 = Cytochrome P450 2D6 (Homo sapiens, UniProt P10635); assay: Inhibition of CYP2D6 in human liver microsomes using dextrometorphan as substrate; format: ADME, Microsome
Chain of Cytochrome P450 2D6 (P10635 whole entry): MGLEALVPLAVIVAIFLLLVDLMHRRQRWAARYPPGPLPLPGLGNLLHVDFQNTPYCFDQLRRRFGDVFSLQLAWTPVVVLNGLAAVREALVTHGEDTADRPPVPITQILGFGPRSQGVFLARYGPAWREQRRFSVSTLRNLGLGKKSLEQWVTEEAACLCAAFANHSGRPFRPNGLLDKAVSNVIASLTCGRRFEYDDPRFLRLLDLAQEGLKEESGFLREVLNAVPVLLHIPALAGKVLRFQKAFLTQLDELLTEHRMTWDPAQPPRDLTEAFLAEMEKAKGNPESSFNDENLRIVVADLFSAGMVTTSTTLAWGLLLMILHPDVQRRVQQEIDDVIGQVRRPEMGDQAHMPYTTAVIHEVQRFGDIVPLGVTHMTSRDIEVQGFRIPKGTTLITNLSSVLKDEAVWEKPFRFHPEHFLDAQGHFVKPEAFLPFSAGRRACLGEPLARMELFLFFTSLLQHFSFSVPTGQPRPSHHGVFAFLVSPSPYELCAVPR

Rattus norvegicus [8] = assay: Antialzheimer activity in Sprague-Dawley rat assessed as amyloid beta 42 level in CSF at 10 mg/kg, po at 25 hrs by ELISA relative to control; format: functional; how it was run: as §1
Brain = assay: Drug uptake in CD1 mouse brain at 10 mg/kg, po at 24 hrs by LC-MS/MS analysis; format: ADME, organism-based; design: dose 10 mg/kg, route oral; conditions: in vivo, BLD = below limit of detection
How it was run: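 Overnight-fasted male CD1 mice received one oral dose (10 or 30 mg/kg) in 20% Captisol. After sacrifice, the left brain hemisphere was stored at −18 °C. Compound level was quantified by a qualified LC-MS/MS method, alongside EDTA plasma spun at 1900g, 4 °C. n = 4 per time point.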

MDR1 = assay: Apparent permeability from basal to apical side of pig LLCPK1 cells expressing MDR1; format: ADME, cell-based, Sus scrofa; conditions: LLC-PK1
Mus musculus [9] = assay: Antialzheimer activity in CD1 mouse assessed as amyloid beta 42 level in brain at 30 mg/kg, po at 4 hrs by ELISA relative to control; format: functional; how it was run: as §2
Rattus norvegicus [10] = assay: Antialzheimer activity in Sprague-Dawley rat assessed as amyloid beta 42 level in CSF at 10 mg/kg, po at 7 hrs by ELISA relative to control; format: functional; how it was run: as §1
[11] = Oral bioavailability in Sprague-Dawley rat at 10 mg/kg; format: ADME, organism-based; conditions: in vivo
Rattus norvegicus [12] = assay: Antialzheimer activity in Sprague-Dawley rat assessed as amyloid beta 37 level in CSF at 10 mg/kg, po at 4 hrs by ELISA relative to control; format: functional; how it was run: as §1
Rattus norvegicus [13] = assay: Antialzheimer activity in Sprague-Dawley rat assessed as amyloid beta 40 level in CSF at 10 mg/kg, po at 4 hrs by ELISA relative to control; format: functional; how it was run: as §1
Rattus norvegicus [14] = assay: Antialzheimer activity in Sprague-Dawley rat assessed as amyloid beta 40 level in brain at 10 mg/kg, po at 25 hrs by ELISA relative to control; format: functional; how it was run: as §1
[15] = Thermodynamic solubility in fed state simulated intestinal fluid; format: physicochemical; conditions: read-out: Therm_solubility
How it was run: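 Thermodynamic solubility was measured in pH 4.0 and pH 7.4 buffers, 0.01 N HCl, and fasted-state and fed-state simulated intestinal fluids (FaSSIF, FeSSIF). Results are in […].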

Rattus norvegicus [16] = assay: Antialzheimer activity in Sprague-Dawley rat assessed as amyloid beta 42 level in brain at 10 mg/kg, po at 2 hrs by ELISA relative to control; format: functional; how it was run: as §1
Mus musculus [17] = assay: Reduction in total amyloid beta level in CD1 mouse at 30 mg/kg, po at 4 hrs by ELISA relative to control; format: functional, organism-based; design: dose 30 mg/kg
How it was run: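 Overnight-fasted male CD1 Swiss SPF mice were given a single oral dose as a suspension in 20% Captisol in water. Brains were taken at 4 h and the right hemisphere homogenized in 0.4% DEA/50 mM NaCl with protease inhibitors, then spun at 221300g for 50 min. The neutralized supernatant was read by Aβtotal ELISA (capture JRF/rAβ/2, biotinylated 4G8, streptavidin-peroxidase, QuantaBlu, ex 320/em 420 nm). Values are % change versus untreated animals, n ≥ 6.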

[18] = Drug metabolism in dog liver microsomes at 1 uM after 15 mins by ion-trap mass spectrophotometry; format: ADME, Canis lupus familiaris, Microsome; conditions: read-out: Drug metabolism
[19] = Lipophilicity, log P of the compound; format: physicochemical; conditions: octanol/water
[20] = Plasma concentration in beagle dog at 20 mg/kg, po at 24 hrs; format: ADME, organism-based, Canis lupus familiaris; design: dose 20 mg/kg, route oral
Rattus norvegicus [21] = assay: Antialzheimer activity in Sprague-Dawley rat assessed as amyloid beta 38 level in brain at 10 mg/kg, po at 2 hrs by ELISA relative to control; format: functional; how it was run: as §1
Canis familiaris [22] = assay: Antialzheimer activity in beagle dog assessed as amyloid beta 38 level in cerebrospinal fluid at 20 mg/kg, po at 24 hrs by ELISA relative to control
Canis familiaris [23] = assay: Antialzheimer activity in beagle dog assessed as amyloid beta 38 level in cerebrospinal fluid at 20 mg/kg, po at 4 hrs by ELISA relative to control
Mus musculus [24] = assay: Inhibition of gamma-secretase in CD1 mouse assessed as total amyloid beta level in brain at 30 mg/kg, po at 8 hrs by ELISA relative to control; format: functional; design: scale not given: the % may be the effect or the level left
How it was run: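 Fasted male CD1 SPF mice were dosed orally at 10 or 30 mg/kg in 20% Captisol. Right hemisphere was homogenized in 0.4% DEA/50 mM NaCl and the high-speed supernatant neutralized. Aβtotal ELISA used N-terminal JRF/rAβ/2 capture, biotinylated 4G8 and streptavidin-peroxidase, then a fluorogenic substrate (ex 320/em 420 nm). Standards spanned 10000–0.3 pg/mL. Values are % change vs T = 0 h, n = 4.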

Compound `COc1nc(Nc2cccc3c2nc(-c2ccc(F)cc2)n3C)ccc1-n1cnc(C)c1` has an Activity (Mus musculus [1]) of 101%, an Activity (Rattus norvegicus [2]) of 179% and a fraction unbound [3] of 0.0003. For the same compound, the Activity (Mus musculus [4]) was 83%, the Activity (Canis familiaris [5]) was 184% and the Activity (Mus musculus [6]) was 77%. It also gave an Activity (Rattus norvegicus [7]) of 77%, an IC50 (Cytochrome P450 2D6) of 3.6 µM and an Activity (Rattus norvegicus [8]) of 89%. The Drug uptake (Brain) was “BLD”, the Papp B→A (MDR1) was 4 ×10⁻⁶ cm/s and the Activity (Mus musculus [9]) was 35%. For the same compound, the Activity (Rattus norvegicus [10]) was 57%, the bioavailability [11] was 95% and the Activity (Rattus norvegicus [12]) was 955%. The Activity (Rattus norvegicus [13]) was 60%, the Activity (Rattus norvegicus [14]) was 107% and the solubility thermodynamic [15] was 20 µg/mL (≈ 46.7 µM). The Activity (Rattus norvegicus [16]) was 75%, the Activity (Mus musculus [17]) was “inactive” and the metabolised at 0.25 h, 1 µM [18] was 37%. The logP [19] was 5.25, the concentration at 24 h [20] was 40 nM and the Activity (Rattus norvegicus [21]) was 149%. The Activity (Canis familiaris [22]) was 114%, the Activity (Canis familiaris [23]) was 134% and the Activity (Mus musculus [24]) was 83%.
